# Measurements reported in ChEMBL document CHEMBL4732226, “Discovery of a potent G-protein-coupled receptor 119 agonist for the treatment of type 2 diabetes” (Bioorg Med Chem, 2021).
# Tests used:
# [1] = Toxicity in female Wistar rat assessed as AST level at 200 mg/kg, po after 28 days (reference value: 128.84 +/- 21.42 U/L); type: organism-based; settings: in vivo, 672 h, time 28 day
# [2] = Toxicity in female Wistar rat assessed as ratio of spleen to body weight at 100 mg/kg, po after 28 days (reference value: 0.244 +/- 0.032); type: organism-based; settings: in vivo, 672 h, time 28 day
# [3] = Toxicity in female Wistar rat assessed as ratio of kidney to body weight at 200 mg/kg, po after 28 days (reference value: 0.801 +/- 0.071); type: organism-based; settings: in vivo, 672 h, time 28 day
# [4] = Toxicity in female Wistar rat assessed as creatinine level at 100 mg/kg, po after 28 days (reference value: 0.6 +/- 0.04 mg/dl); type: organism-based; settings: in vivo, 672 h, time 28 day
# [5] = Elimination rate constant in Beagle dog at 10 mg/kg, po up to 24 hrs; type: ADME, organism-based, Canis lupus familiaris; settings: in vivo
# Outline: (§1)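 Single oral dose at 10 mg/kg given to male Wistar rats and to Beagle dogs; bioavailability also determined in both species.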
# [6] = Toxicity in male Wistar rat assessed as ratio of testes to body weight at 100 mg/kg, po after 28 days (reference value: 1.248 +/- 0.073); type: organism-based; settings: in vivo, 672 h, time 28 day
# [7] = Toxicity in male Wistar rat assessed as ratio of thymus to body weight at 100 mg/kg, po after 28 days (reference value: 0.148 +/- 0.023); type: organism-based; settings: in vivo, 672 h, time 28 day
# [8] = AUC(0 to t) in Wistar rat at 10 mg/kg, po up to 24 hrs; type: ADME, organism-based; design: route oral, dose 10 mg/kg, time <=24; settings: in vivo; outline: as §1
# [9] = Toxicity in male Wistar rat assessed as ratio of thymus to body weight at 200 mg/kg, po after 28 days (reference value: 0.148 +/- 0.023); type: organism-based; settings: in vivo, 672 h, time 28 day
# [10] = Toxicity in female Wistar rat assessed as ratio of adrenals to body weight at 100 mg/kg, po after 28 days (reference value: 0.045 +/- 0.007); type: organism-based; settings: in vivo, 672 h, time 28 day
# [11] = Toxicity in female Wistar rat assessed as ALP level at 400 mg/kg, po after 28 days (reference value: 100.14 +/- 21.98 U/L); type: organism-based; settings: in vivo, 672 h, time 28 day
# [12] = Toxicity in male Wistar rat assessed as ratio of adrenals to body weight at 100 mg/kg, po after 28 days (reference value: 0.020 +/- 0.003); type: organism-based; settings: in vivo, 672 h, time 28 day
# [13] = Toxicity in male Wistar rat assessed as ratio of epididymides to body weight at 100 mg/kg, po after 28 days (reference value: 0.361 +/- 0.028); type: organism-based; settings: in vivo, 672 h, time 28 day
# [14] = Cmax in Beagle dog at 10 mg/kg, po up to 24 hrs; type: ADME, organism-based, Canis lupus familiaris; design: route oral, dose 10 mg/kg, time <=24; settings: in vivo; outline: as §1
# [15] = Toxicity in male Wistar rat assessed as ALT level at 200 mg/kg, po after 28 days (reference value: 30.47 +/- 2.63 U/L); type: organism-based; settings: in vivo, 672 h, time 28 day
# [16] = Toxicity in male Wistar rat assessed as ratio of heart to body weight at 200 mg/kg, po after 28 days (reference value: 0.333 +/- 0.036); type: organism-based; settings: in vivo, 672 h, time 28 day
# [17] = Toxicity in female Wistar rat assessed as ratio of ovaries to body weight at 400 mg/kg, po after 28 days (reference value: 0.091 +/- 0.009); type: organism-based; settings: in vivo, 672 h, time 28 day
# [18] = Toxicity in male Wistar rat assessed as globulin level at 200 mg/kg, po after 28 days (reference value: 2.62 +/- 0.12 g/dl); type: organism-based; settings: in vivo, 672 h, time 28 day
# [19] = Toxicity in male Wistar rat assessed as ratio of heart to body weight at 400 mg/kg, po after 28 days (reference value: 0.333 +/- 0.036); type: organism-based; settings: in vivo, 672 h, time 28 day
# [20] = Toxicity in male Wistar rat assessed as ratio of brain to body weight at 200 mg/kg, po after 28 days (reference value: 0.766 +/- 0.038); type: organism-based; settings: in vivo, 672 h, time 28 day
# [21] = Toxicity in female Wistar rat assessed as AST level at 100 mg/kg, po after 28 days (reference value: 128.84 +/- 21.42 U/L); type: organism-based; settings: in vivo, 672 h, time 28 day
# [22] = AUC(0 to infinity) in Beagle dog at 10 mg/kg, po up to 24 hrs; type: ADME, organism-based, Canis lupus familiaris; design: route oral, dose 10 mg/kg, time <=24; settings: in vivo; outline: as §1
# [23] = Toxicity in male Wistar rat assessed as ratio of spleen to body weight at 100 mg/kg, po after 28 days (reference value: 0.206 +/- 0.026); type: organism-based; settings: in vivo, 672 h, time 28 day
# [24] = Toxicity in female Wistar rat assessed as creatinine level at 200 mg/kg, po after 28 days (reference value: 0.6 +/- 0.04 mg/dl); type: organism-based; settings: in vivo, 672 h, time 28 day
# [25] = Toxicity in female Wistar rat assessed as ophthalmic examination at 400 mg/kg, po after 28 days; type: organism-based; settings: in vivo, 672 h, time 28 day
# Outline: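 Repeated-dose oral toxicity by gavage in Wistar rats, 10 males and 10 females per group, given 100, 200 or 400 mg/kg once daily for 28 days. Endpoints were clinical signs, mortality, neurobehaviour, food intake, ophthalmic examination and body weight. Animals were sacrificed on day 29 for blood biochemistry, organ-to-body weight ratios and histopathology.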
# [26] = Toxicity in male Wistar rat assessed as ratio of liver to body weight at 200 mg/kg, po after 28 days (reference value: 3.142 +/- 0.231); type: organism-based; settings: in vivo, 672 h, time 28 day
# [27] = Tmax in Sprague-Dawley rat at 25 mg/kg, po up to 24 hrs; type: ADME, organism-based; settings: in vivo
# Outline: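 Male SD rats fasted overnight, water ad libitum, fed 4 h after dosing. Single oral gavage of 25 mg/kg as a homogeneous suspension in 0.5% Tween 80 in 0.5% Na-CMC. Blood drawn into Na-heparin tubes at 0.25, 0.5, 1, 2, 4, 6, 8 and 24 h; plasma stored at -70°C. Parameters by non-compartmental analysis, with C0 taken as zero and BLQ samples set to zero.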
# [28] = Toxicity in male Wistar rat assessed as ratio of spleen to body weight at 200 mg/kg, po after 28 days (reference value: 0.206 +/- 0.026); type: organism-based; settings: in vivo, 672 h, time 28 day
# Mus musculus = experiment: Antidiabetic activity in db/db mouse assessed as reduction in blood glucose level at 50 mg/kg, po pretreated for 30 mins followed by glucose-stimulation and measured up to 120 mins by OGTT method relative to control; type: functional; design: scale not given: the % may be the effect or the level left; settings: 0.5 h
# Outline: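 db/db mice aged 5–7 weeks were fasted and grouped by fasting serum glucose. Single oral dose of 50 mg/kg; 30 min later basal bleed and oral glucose 2 g/kg. Serum glucose taken at 30, 60 and 120 min. AUC glucose excursion computed against a no-glucose water group and expressed as % reduction vs vehicle; mean ± s.e.m.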
# [29] = Toxicity in female Wistar rat assessed as ratio of adrenals to body weight at 200 mg/kg, po after 28 days (reference value: 0.045 +/- 0.007); type: organism-based; settings: in vivo, 672 h, time 28 day
# [30] = AUC(0 to t) in Beagle dog at 10 mg/kg, po up to 24 hrs; type: ADME, organism-based, Canis lupus familiaris; design: route oral, dose 10 mg/kg, time <=24; settings: in vivo; outline: as §1
# [31] = Elimination rate constant in Wistar rat at 10 mg/kg, po up to 24 hrs; type: ADME, organism-based; settings: in vivo; outline: as §1
# [32] = Toxicity in female Wistar rat assessed as ratio of thymus to body weight at 200 mg/kg, po after 28 days (reference value: 0.260 +/- 0.025); type: organism-based; settings: in vivo, 672 h, time 28 day
# [33] = Toxicity in male Wistar rat assessed as ratio of epididymides to body weight at 400 mg/kg, po after 28 days (reference value: 0.361 +/- 0.028); type: organism-based; settings: in vivo, 672 h, time 28 day
structure (smiles),measurement,setting,value
Cc1c(Oc2cccc(/C=C3\SC(=O)NC3=O)c2)ncnc1OC1CCN(C(=O)OC(C)(C)C)CC1,Activity,[1],128.19 U/L
same,Ratio,[2],0.241
same,Ratio,[3],0.84
same,Activity,[4],0.63 mg/dL
same,k el at 24 h,[5],1.11e-05 s⁻¹
same,Ratio,[6],1.228
same,Ratio,[7],0.167
same,AUC(0-t) at 24 h,[8],1770 ng·h/mL
same,Ratio,[9],0.175
same,Ratio,[10],0.046
same,Activity,[11],100.97 U/L
same,Ratio,[12],0.023
same,Ratio,[13],0.371
same,Cmax,[14],1050 ng/mL
same,Activity,[15],30.15 U/L
same,Ratio,[16],0.363
same,Ratio,[17],0.081
same,Activity,[18],2.64 g/dL
same,Ratio,[19],0.338
same,Ratio,[20],0.824
same,Activity,[21],120.42 U/L
same,AUC(0-inf),[22],15200 ng·h/mL
same,Ratio,[23],0.222
same,Activity,[24],0.66 mg/dL
same,Activity,[25],Non-Toxic
same,Ratio,[26],3.304
same,Tmax,[27],1.75 h
same,Ratio,[28],0.22
same,Activity,Mus musculus,69.1%
same,Ratio,[29],0.044
same,AUC(0-t) at 24 h,[30],14900 ng·h/mL
same,k el at 24 h,[31],1.94e-05 s⁻¹
same,Ratio,[32],0.257
same,Ratio,[33],0.365
